The values below come from ChEMBL document CHEMBL3351742, “Novel quinazoline-urea analogues as modulators for Aβ-induced mitochondrial dysfunction: design, synthesis, and molecular docking study” (Eur J Med Chem, 2014).

One data set has as its system HT-22. As to the kind of experiment: Inhibition of beta-amyloid peptide-induced mitochondrial permeability transition pore opening in mouse HT22 cells assessed as increase in green/red fluorescence ratio at 5 uM pre-incubated for 10 mins before Abeta peptide addition by JC-1 assay. It counts as cell-based. Also on record: scale not given: the % may be the effect or the level left. The method in brief:
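HT-22 mouse hippocampal cells (DMEM, 10% FBS, 37 °C, 5% CO2), 30,000/well seeded a day ahead; loaded with 7.5 μM JC-1 (final) in phenol red-free Opti-MEM for 1 h 15 min at 37 °C, PBS-washed. Compound 5 μM for 10 min, then Aβ1–42 5 μM. Fluorescence read hourly for 3 h, red ex/em 530/580, green 485/530; green/red ratio change relative to Aβ alone (100%).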

Data set [1] is described as follows: Toxicity against mouse HT22 cells assessed as cell viability at 5 uM after 24 hrs by MTT assay. It counts as cell-based, HT-22. The following applies: read-out: Activity. The method in brief: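 HT-22 cells, 5000/well, given compound at 5 μM without Aβ, 24 h at 37 °C. MTT added for 2 h at 37 °C, formazan dissolved in 10% Triton X-100/isopropanol with 0.1 M HCl for 1 h at room temperature; absorbance at 570 nm, vehicle-control values subtracted to derive viability.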
A general note: Tetrazolium dyes change colour on reduction, which living cells bring about.

As to `O=C(Nc1ccccc1F)Nc1cc2ncncc2cc1OCc1ccc(F)cc1`, the Activity in the data set with HT-22 turned out to be 80.3%.

Turning to `O=C(Nc1ccccc1F)Nc1cc2ncncc2cc1OCc1ccccc1Cl`, in data set [1], the viability at 24 h, 5 µM is 101%. Also, in the data set on HT-22, the Activity was 31%.

On to `O=C(Nc1cccc(F)c1)Nc1cc2ncncc2cc1OCc1ccc(Cl)cc1`, for which the viability at 24 h, 5 µM in data set [1] amounted to 100%. In addition, the Activity in the data set on HT-22 came out at 29%.

Turning to `O=C(Nc1ccc(Cl)c(Cl)c1)Nc1cc2ncncc2cc1OCc1ccccc1`, the Activity with HT-22 worked out at 73%.

In the case of `O=C(Nc1ccccc1F)Nc1cc2ncncc2cc1OCc1ccc(Cl)cc1`, in data set [1], the viability at 24 h, 5 µM came to 102%. In the data set with HT-22, the Activity was 24%.

Consider `O=C(Nc1cccc(F)c1)Nc1cc2ncncc2cc1OCc1ccc(F)cc1`, for which, in the data set with HT-22, the Activity is 61.5%.

Turning to `O=C(Nc1cc2ncncc2cc1OCc1ccccc1)Nc1cccc2ccccc12`, the Activity in the data set on HT-22 was found to be 76%.

Turning to `O=C(Nc1cccc(F)c1)Nc1cc2ncncc2cc1OCc1ccccc1F`, the Activity in the data set on HT-22 was found to be 56.9%.

For the compound `O=C(Nc1cccc(Cl)c1)Nc1cc2ncncc2cc1OCc1ccc(F)cc1`, the Activity in the data set with HT-22 was 67.9%.

On to `O=C(Nc1cc2ncncc2cc1OCc1ccccc1F)Nc1cccc2ccccc12`, for which the viability at 24 h, 5 µM in data set [1] was 83%. Also, the Activity in the data set with HT-22 is 39.4%.

Turning to `O=C(Nc1ccc(C(F)(F)F)cc1)Nc1cc2ncncc2cc1OCc1ccccc1F`, in the data set with HT-22, the Activity was determined as 68.6%.

With `Cc1ccc(NC(=O)Nc2cc3ncncc3cc2OCc2ccccc2F)cc1`, the viability at 24 h, 5 µM in data set [1] is 131%. The Activity in the data set on HT-22 worked out at 26.7%.

Take `Cc1ccc(NC(=O)Nc2cc3ncncc3cc2OCc2ccc(Cl)cc2)cc1`: in the data set with HT-22, the Activity was found to be 63%.

`O=C(Nc1ccc(C(F)(F)F)cc1)Nc1cc2ncncc2cc1OCc1ccc(Cl)cc1`: the Activity in the data set on HT-22 worked out at 48%.

For `Cc1ccc(NC(=O)Nc2cc3ncncc3cc2OCc2cccc(F)c2)cc1`, in the data set with HT-22, the Activity came out at 81%.

Take `O=C(Nc1ccc(C(F)(F)F)cc1)Nc1cc2ncncc2cc1OCc1ccc(F)cc1`: the Activity in the data set on HT-22 was determined as 81%.

As to `O=C(Nc1ccc(Cl)c(Cl)c1)Nc1cc2ncncc2cc1OCc1ccc(Cl)cc1`, the Activity in the data set with HT-22 amounted to 91%.

Consider `O=C(Nc1cccc(Cl)c1)Nc1cc2ncncc2cc1OCc1ccccc1F`, for which the Activity in the data set on HT-22 was 51.4%.

`Cc1ccc(NC(=O)Nc2cc3ncncc3cc2OCc2ccccc2)cc1`: the Activity in the data set with HT-22 was found to be 154%.

As for `Cc1ccc(NC(=O)Nc2cc3ncncc3cc2OCc2ccc(F)cc2)cc1`, in the data set on HT-22, the Activity worked out at 99.2%.

For the compound `O=C(Nc1cccc(F)c1)Nc1cc2ncncc2cc1OCc1cccc(F)c1`, the viability at 24 h, 5 µM in data set [1] is 104%. In addition, in the data set with HT-22, the Activity amounted to 27%.

Regarding `O=C(Nc1cccc(F)c1)Nc1cc2ncncc2cc1OCc1ccccc1`, the viability at 24 h, 5 µM in data set [1] turned out to be 100%. For the same compound, the Activity in the data set on HT-22 turned out to be 38%.

As for `Cc1ccc(NC(=O)Nc2cc3ncncc3cc2OCc2ccccc2Cl)cc1`, the Activity in the data set with HT-22 turned out to be 54.7%.

For the compound `O=C(Nc1ccc(Cl)c(Cl)c1)Nc1cc2ncncc2cc1OCc1ccc(F)cc1`, the Activity with HT-22 amounted to 155%.

On to `O=C(Nc1cccc(Cl)c1)Nc1cc2ncncc2cc1OCc1ccc(Cl)cc1`, for which the Activity in the data set with HT-22 amounted to 64%.
